Screening data deposited in PubChem BioAssay by several laboratories.
MC4R antagonist = MC4R antagonists of cAMP signaling, primary screen, cell-based, TR-FRET, antagonist arm of biased-ligand search. Melanocortin receptor 4 (Homo sapiens), P32245. MC4R-expressing cells, MTII-stimulated cAMP, LANCE TR-FRET. inhibition, % at 6.5 µM. hit rate 0.48% among 360,000. AID 540295, 2011;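 active means inhibition above its plate's cutoff, the mean of tested wells on that plate plus 3 SD, cut at about 29% in these data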
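System: U2OS-MC4R stable cell line; Technique: Eu-cAMP/anti-cAMP TR-FRET, emission 671 nm; Repeats: single well per compound; Also added: Melanotan II; Dosing: one concentration, 6.5 µM nominal; Schedule: 30-min compound, 1-h challenge, 1-h detection, room temperature.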
ANO1 activ = TMEM16A chloride channel activators or potentiators, primary screen, cell-based, HTS; Anoctamin-1 (Mus musculus), Q8BHY3; HEK293 TMEM16A/YFP-H148Q/I152L, iodide quench fluorescence; active compounds read low; B-score at 10 µM; hit rate 0.3% among 340,000;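 active means fluorescence-ratio B-score plate-corrected deviation score at least 3 library SD below zero, with starting fluorescence score within 5 deviations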;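 further: channel opened by trigger with iodide after compound preincubation; score built on the fluorescence ratio of max minus min over baseline; more negative score means more quench and so TMEM16A activation or potentiation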
MC4R barr agon = MC4R agonists recruiting beta-arrestin, primary screen, cell-based, luminescence, agonist arm of biased-ligand search. Melanocortin receptor 4 (Homo sapiens), P32245. U2OS MC4R beta-arrestin complementation; percent of melanotan II response, DMSO zero. activation, % at 8.9 µM. hit rate 0.98% among 360,000. AID 540308, 2011;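 active means activation above a per-plate cutoff, the mean activation of sample wells on that plate plus 3 SD, cut at about 8% in these data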
TMEM16A inh = TMEM16A chloride channel inhibitors, primary screen, cell-based, HTS; Anoctamin-1 (Mus musculus), Q8BHY3; HEK293 TMEM16A/YFP iodide influx fluorescence, ionomycin; normalized B-score (activity score, 25-100; higher = stronger inhibition) at 10 µM; hit rate 1.2% among 310,000;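 active means ratio plate-corrected score three or more library SD toward inhibition, starting fluorescence score within five deviations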;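 further: score derived from kinetic fluorescence span divided by baseline fluorescence per well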
m5-HT2A agonist = mouse Htr2a agonists via beta-arrestin recruitment, primary screen, cell-based, luminescence. CHO-K1 mHTR2A beta-arrestin complementation; percent of 30 µM serotonin response. activation, % at 7.6 µM. hit rate 0.66% among 360,000. AID 624169, 2012;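 active means activation above a run cutoff, the mean activation of all tested compounds plus 3 SD, cut at about 14% in these data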
Target sequence (P35363 whole entry, looked up): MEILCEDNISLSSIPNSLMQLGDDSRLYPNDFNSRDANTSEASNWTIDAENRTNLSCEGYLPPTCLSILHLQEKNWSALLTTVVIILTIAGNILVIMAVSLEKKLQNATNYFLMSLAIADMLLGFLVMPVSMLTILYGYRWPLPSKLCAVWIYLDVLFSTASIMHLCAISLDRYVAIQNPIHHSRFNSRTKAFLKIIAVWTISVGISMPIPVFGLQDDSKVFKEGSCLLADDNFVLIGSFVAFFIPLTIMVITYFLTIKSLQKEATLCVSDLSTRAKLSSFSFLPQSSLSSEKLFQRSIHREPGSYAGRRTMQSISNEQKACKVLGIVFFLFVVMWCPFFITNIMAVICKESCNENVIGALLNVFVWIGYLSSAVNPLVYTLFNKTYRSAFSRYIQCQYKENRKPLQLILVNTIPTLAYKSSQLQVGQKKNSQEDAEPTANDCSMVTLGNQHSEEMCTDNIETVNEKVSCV
beta cell repl = inducers of MIN6 beta-cell proliferation, primary screen, ATP luminescence, uHTS. MIN6 cells proliferation, ATPlite luminescence, 48 h; cells starved in 0.2% serum; 100% = growth in 10% serum. proliferation, % at 10 µM. hit rate 0.29% among 330,000;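 active means compounds whose signal lies at least 3.5 SD above the mean of all wells on their plate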
OPRM1 ag = OPRM1 agonists via beta-arrestin recruitment, confirmation, counter-screen for mouse HTR2A agonist project, cell-based, luminescence, single concentration. activation, % at 9.3 µM. AID 624380, 2012. U2OS OPRM1 beta-arrestin PathHunter; DMSO 0%, DAMGO 9.3 µM 100%. hit rate 5.3% among 2,300. shares compounds with m5-HT2A agonist;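 active means mean activation above the mean of DMSO-only wells plus 3 SD, cut at about 0.5% in these data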
m5-HT2A ag conf = mouse HTR2A agonists, beta-arrestin recruitment, confirmation, cell-based, luminescence, CHO-K1 PathHunter, triplicate; shares compounds with m5-HT2A agonist; DMSO 0%, 30 µM serotonin 100%; activation, % at 7.6 µM; hit rate 19% among 2,300; AID 624381, 2012;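 active means mean activation across triplicates above the hit threshold derived in the original primary screen, cut at about 15% in these data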
Hits are given with their value; n = inactive; x = no result shown. Sampled rows, rich in hits. Any-hit rate of the full collection: about 3.4%.

SMILES	MC4R antagonist	ANO1 activ	MC4R barr agon	TMEM16A inh	m5-HT2A agonist	beta cell repl	OPRM1 ag	m5-HT2A ag conf
C=CCN1CCc2cccc3c2[C@H]1Cc1ccc(O)c(O)c1-3	n	n	n	n	55	n	1.2	167
O=[N+]([O-])c1ccc2nc(N3CCNCC3)ccc2c1	x	x	x	n	x	n	x	x
CCCN(CCC)C1CCc2cccc(O)c2C1 (stereo unspecified)	n	n	n	n	53	n	n	92
Cc1ncc(CN2CCCC(C(=O)c3cccc(Cl)c3)C2)s1 (stereo unspecified)	n	n	n	n	n	n	x	x
Clc1ccc2[nH]c3c(c2c1)CCNC3	n	n	n	n	16	n	n	n
Clc1ccc(N2CCNCC2)nn1	n	n	n	n	15	n	n	n
O=C1c2ccccc2-n2nnc(-c3ccccc3)c2C2c3cc(Br)ccc3CCN12 (stereo unspecified)	x	x	x	x	16	x	n	n
Cn1c(=O)cc(SCC(=O)N2CCC3(CC2)OCCO3)c2ccc(Cl)cc21	n	n	n	n	16	n	n	n
CCCN(CCC)C1CCc2ccc(O)cc2C1 (stereo unspecified)	n	n	n	n	60	n	n	179
Cc1cc(O)c2c(C)c(CC(=O)N3C[C@H]4C[C@@H](C3)c3cccc(=O)n3C4)c(=O)oc2c1	n	n	n	n	19	n	n	n
